ChEMBL document CHEMBL1148725, “2,2,2-Trichloro-N-({2-[2-(dimethylamino)ethyl]-1,3-dioxo-2,3-dihydro-1H-benzo[de]isoquinolin- 5-yl}carbamoyl)acetamide (UNBS3157), a novel nonhematotoxic naphthalimide derivative with potent antitumor activity” (J Med Chem, 2007)
pIC50: −log10 of the molar value.

Key:
A549 = experiment: Antiproliferative activity against A549 cells after 72 hrs by MTT assay; format: functional, cell-based, Homo sapiens
How it was run: (§1)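 Cells cultured with each compound for three days; growth then read by the MTT colorimetric assay and reported as IC50 (µM).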

[1] = Antiproliferative activity against Hs683 cells after 72 hrs by MTT assay; format: functional, cell-based, Homo sapiens, Hs 683; how it was run: as §1
L1210 [2] = experiment: Antitumor activity in L1210 cells xenografted B6D2F1 mouse at 80 mg/kg, ip relative to control; format: functional; details: route intraperitoneal
How it was run: (§2)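 Mice grafted with L1210 leukaemia cells on day 0, then dosed i.p. four times weekly on days 1-4 and 8-11. Five mice per group. Outcome is %T/C, the median survival of treated over control. Kruskal-Wallis test followed by Dunn comparisons against control.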

[3] = Toxicity in ip dosed B6D2F1 mouse; format: organism-based; details: in vivo
How it was run: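 Acute MTD was set by a single i.p. dose to groups of three healthy female B6D2F1 mice, at 2.5, 5, 10, 20, 40, 80 and 160 mg/kg. The MTD is the dose just below the lowest dose that killed at least one mouse.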

HCT-15 = experiment: Antiproliferative activity against HCT15 cells after 72 hrs by MTT assay; format: functional, cell-based, Homo sapiens; how it was run: as §1
LoVo = experiment: Antiproliferative activity against LoVo cells after 72 hrs by MTT assay; format: functional, cell-based, Homo sapiens; how it was run: as §1
[4] = Antiproliferative activity against U373MG cells after 72 hrs by MTT assay; format: functional, cell-based, Homo sapiens, U-373MG ATCC; how it was run: as §1
MCF7 = experiment: Antiproliferative activity against MCF7 cells after 72 hrs by MTT assay; format: functional, cell-based, Homo sapiens; details: Homo sapiens, MCF7, 72 h; how it was run: as §1
L1210 [5] = experiment: Antitumor activity in L1210 cells xenografted B6D2F1 mouse at 40 mg/kg, ip relative to control; format: functional; details: route intraperitoneal; how it was run: as §2
L1210 [6] = experiment: Antitumor activity in L1210 cells xenografted B6D2F1 mouse at 20 mg/kg, ip relative to control; format: functional; details: route intraperitoneal; how it was run: as §2

Row | SMILES | pIC50 (A549; Homo sapiens, A549, 72 h) | pIC50 ([1]; Homo sapiens, Hs 683, 72 h) | Activity (L1210 [2]) | MTD [3] | pIC50 (HCT-15; Homo sapiens, HCT-15, 72 h) | pIC50 (LoVo; Homo sapiens, LoVo, 72 h) | pIC50 ([4]; Homo sapiens, U373 MG, 72 h) | pIC50 (MCF7) | Activity (L1210 [5]) | pIC50 (A549; a549) | pIC50 ([1]; hs 683) | pIC50 (HCT-15; hct-15) | pIC50 (LoVo; lovo) | pIC50 ([4]; u-373mg atcc) | Activity (L1210 [6])
1 | CN(C)CCN1C(=O)c2cccc3cc(NC(=O)Nc4ccc5c(c4)OCO5)cc(c23)C1=O | 5.26 | 5.24 | 187% | > 80 mg/kg | 5.11 | 5.36 | 5.85 | 5.18 | – | – | – | – | – | – | –
2 | CCOC(=O)NC(=O)Nc1cc2c3c(cccc3c1)C(=O)N(CCN(C)C)C2=O | 5.31 | 5.44 | – | 80 mg/kg | 5.36 | 5.11 | 5.39 | 5.20 | 207% | – | – | – | – | – | –
3 | CN(C)CCN1C(=O)c2cccc3cc(NC(=O)CCCCl)cc(c23)C1=O | < 5.00 | < 5.00 | 164% | > 80 mg/kg | < 5.00 | 5.00 | < 5.00 | < 5.00 | – | – | – | – | – | – | –
4 | CN(C)CCN1C(=O)c2cccc3cc(NC(=O)Nc4ccc(Cl)cc4)cc(c23)C1=O | 5.72 | 5.55 | 161% | 80 mg/kg | 5.51 | 5.70 | 5.44 | 5.62 | – | – | – | – | – | – | –
5 | CN(C)CCN1C(=O)c2cccc3cc(NCc4ccc5c(c4)OCO5)cc(c23)C1=O | – | – | – | > 80 mg/kg | – | – | – | – | 140% | 5.07 | 5.01 | 5.09 | 5.32 | < 5.00 | –
6 | CN(C)CCN1C(=O)c2cccc3cc(NC(=O)C(F)(F)F)cc(c23)C1=O | 5.02 | 5.06 | – | 40 mg/kg | < 5.00 | 5.35 | 5.09 | 5.02 | 124% | – | – | – | – | – | –
7 | CN(C)CCN1C(=O)c2cccc3cc(NC(=O)Nc4ccc(OC(F)(F)F)cc4)cc(c23)C1=O | 5.51 | 5.59 | 194% | > 80 mg/kg | 5.24 | 5.49 | 5.51 | 5.19 | – | – | – | – | – | – | –
8 | CN(C)CCN1C(=O)c2cccc3cc(NC(=O)C(Cl)(Cl)Cl)cc(c23)C1=O | 5.00 | < 5.00 | – | > 80 mg/kg | < 5.00 | 5.19 | 5.05 | < 5.00 | – | – | – | – | – | – | 150%
9 | CN(C)CCN1C(=O)c2cccc3cc(NCc4cc5c(cc4[N+](=O)[O-])OCO5)cc(c23)C1=O.Cl | < 5.00 | 5.12 | 150% | > 80 mg/kg | 5.10 | 5.30 | < 5.00 | < 5.00 | – | – | – | – | – | – | –
10 | CN(C)CCN1C(=O)c2cccc3cccc(c23)C1=O | 5.25 | 5.16 | 156% | 40 mg/kg | 5.04 | 5.33 | 5.12 | 5.00 | – | – | – | – | – | – | –
11 | CN(C)CCN1C(=O)c2cccc3cc(NC(=S)Nc4ccc(C#N)cc4)cc(c23)C1=O | < 5.00 | < 5.00 | – | > 80 mg/kg | < 5.00 | < 5.00 | 5.03 | < 5.00 | – | – | – | – | – | – | –
12 | CN(C)CCN1C(=O)c2cccc3cc(NC(=S)NCc4ccc5c(c4)OCO5)cc(c23)C1=O | < 5.00 | < 5.00 | – | > 80 mg/kg | < 5.00 | < 5.00 | < 5.00 | < 5.00 | – | – | – | – | – | – | –
13 | CN(C)CCN1C(=O)c2cccc3cc(NC(=O)c4ccccc4)cc(c23)C1=O | 5.07 | 5.25 | – | 40 mg/kg | 5.08 | 5.43 | 5.22 | < 5.00 | – | – | – | – | – | – | 167%
14 | COC(=O)Nc1cc2c3c(cccc3c1)C(=O)N(CCN(C)C)C2=O | 5.23 | 5.48 | – | 40 mg/kg | 5.14 | 5.39 | 5.38 | < 5.00 | 133% | – | – | – | – | – | –
15 | CN(C)CCN1C(=O)c2cccc3cc(NCc4cc5c(cc4[N+](=O)[O-])OCO5)cc(c23)C1=O | – | – | 157% | > 80 mg/kg | – | – | – | – | – | – | < 5.00 | < 5.00 | 5.09 | – | –
16 | COc1cc(/C=N\c2cc3c4c(cccc4c2)C(=O)N(CCN(C)C)C3=O)ccc1O | < 5.00 | < 5.00 | 164% | > 80 mg/kg | < 5.00 | < 5.00 | < 5.00 | < 5.00 | – | – | – | – | – | – | –
17 | CCOC(=O)CCC(=O)Nc1cc2c3c(cccc3c1)C(=O)N(CCN(C)C)C2=O | < 5.00 | < 5.00 | 156% | > 80 mg/kg | < 5.00 | < 5.00 | < 5.00 | < 5.00 | – | – | – | – | – | – | –

Row | SMILES | pIC50 (A549; Homo sapiens, A549, 72 h) | pIC50 ([1]; Homo sapiens, Hs 683, 72 h) | Activity (L1210 [2]) | MTD [3] | pIC50 (HCT-15; Homo sapiens, HCT-15, 72 h) | pIC50 (LoVo; Homo sapiens, LoVo, 72 h) | pIC50 ([4]; Homo sapiens, U373 MG, 72 h) | pIC50 (MCF7) | Activity (L1210 [5]) | pIC50 (A549; a549) | pIC50 ([1]; hs 683) | pIC50 (HCT-15; hct-15) | pIC50 (LoVo; lovo) | pIC50 ([4]; u-373mg atcc) | Activity (L1210 [6])
18 | CCOC(=O)c1ccc(NC(=O)Nc2cc3c4c(cccc4c2)C(=O)N(CCN(C)C)C3=O)cc1 | 5.80 | 5.68 | 187% | > 80 mg/kg | 5.13 | 5.82 | 5.68 | 5.51 | – | – | – | – | – | – | –
19 | CN(C)CCN1C(=O)c2cccc3cc(NC(=O)NC(=O)c4ccccc4)cc(c23)C1=O | 5.70 | 5.52 | – | 40 mg/kg | 5.47 | 5.68 | 5.47 | 5.44 | 140% | – | – | – | – | – | –
20 | CN(C)CCN1C(=O)c2cccc3cc(NC=O)cc(c23)C1=O | 5.41 | 5.32 | – | > 80 mg/kg | 5.37 | 5.18 | 5.36 | 5.13 | – | – | – | – | – | – | –
21 | CN(C)CCN1C(=O)c2cccc3cc(/N=C\c4ccc(C#N)cc4)cc(c23)C1=O | 5.11 | < 5.00 | 135% | > 80 mg/kg | 5.00 | 5.39 | 5.38 | 5.13 | – | – | – | – | – | – | –
22 | CN(C)CCN1C(=O)c2cccc3cc(NC(=O)NCCCl)cc(c23)C1=O | 5.52 | 5.34 | – | > 80 mg/kg | 5.25 | 5.74 | 6.00 | 5.41 | – | – | – | – | – | – | 156%
23 | CN(C)CCN1C(=O)c2cccc3cc(NCc4ccccc4O[C@H]4O[C@H](CO)[C@@H](O)[C@H](O)[C@H]4O)cc(c23)C1=O | – | – | 113% | > 80 mg/kg | – | – | – | – | – | – | – | – | – | – | –
24 | CN(C)CCN1C(=O)c2cccc3cc(NC(=S)Nc4ccc(OC(F)(F)F)cc4)cc(c23)C1=O | 5.37 | 5.19 | 171% | 40 mg/kg | 5.23 | 5.40 | 5.44 | 5.32 | – | – | – | – | – | – | –
25 | CN(C)CCN1C(=O)c2cccc3cc(NC(=O)Nc4cc5c6c(cccc6c4)C(=O)N(CCN(C)C)C5=O)cc(c23)C1=O | 5.44 | 5.30 | – | 40 mg/kg | 5.34 | 5.55 | 5.44 | 5.32 | – | – | – | – | – | – | 124%
26 | CN(C)CCN1C(=O)c2cccc3cc(NC(=S)Nc4ccc(Cl)cc4)cc(c23)C1=O | < 5.00 | < 5.00 | 164% | > 80 mg/kg | < 5.00 | 5.06 | < 5.00 | < 5.00 | – | – | – | – | – | – | –
27 | CN(C)CCN1C(=O)c2cccc3cc(NCc4ccc5c(c4)OCO5)cc(c23)C1=O.Cl | < 5.00 | – | 207% | > 80 mg/kg | 5.35 | 5.43 | – | < 5.00 | – | – | 5.35 | – | – | 5.40 | –
28 | CN(C)CCN1C(=O)c2cccc3cc([N+](=O)[O-])cc(c23)C1=O [MITONAFIDE] | 5.62 | 5.43 | – | 40 mg/kg | 5.59 | 6.40 | 5.89 | – | – | – | – | – | – | – | 193%
29 | CN(C)CCN1C(=O)c2cccc3cc(NCc4ccccc4O[C@H]4O[C@H](CO)[C@@H](O)[C@H](O)[C@H]4O)cc(c23)C1=O.Cl | < 5.00 | < 5.00 | – | > 80 mg/kg | < 5.00 | < 5.00 | < 5.00 | < 5.00 | 129% | – | – | – | – | – | –
30 | CN(C)CCN1C(=O)c2cccc3cc(/N=C\c4cc(O)ccc4O)cc(c23)C1=O.Cl | – | – | – | 40 mg/kg | – | – | 5.33 | 5.20 | 210% | 5.41 | 5.31 | 5.37 | 5.43 | – | –
31 | CN(C)CCN1C(=O)c2cccc3cc(NC(=O)Nc4ccc(C#N)cc4)cc(c23)C1=O | 5.46 | 5.30 | 207% | > 80 mg/kg | 5.01 | 5.38 | 6.05 | 5.51 | – | – | – | – | – | – | –
32 | CN(C)CCN1C(=O)c2cccc3cc(NCc4ccc5c(c4)OCCO5)cc(c23)C1=O | 5.01 | 5.26 | 150% | > 80 mg/kg | 5.17 | 5.40 | 5.15 | 5.05 | – | – | – | – | – | – | –
33 | COc1cc(/C=N\c2cc3c4c(cccc4c2)C(=O)N(CCN(C)C)C3=O)cc(OC)c1OC | 5.17 | < 5.00 | 107% | > 80 mg/kg | < 5.00 | 5.30 | 5.19 | < 5.00 | – | – | – | – | – | – | –
